# Experimental data of several laboratories.
# Protocols differ between the studies behind these lines.
# Target: MAP kinase-activated protein kinase 2 (MAPKAPK2, Homo sapiens, UniProt P49137)
test,setting,quantity,value,Compound
"enzyme activity, inhibitor",1 µM,inhibition,0%,C=CC(=O)N1CCC[C@@H](n2nc(-c3ccc(Oc4ccccc4)cc3)c3c(N)ncnc32)C1
binding,1 µM,remaining binding,103%,COc1ccc2oc(-c3ccc4nc(N)oc4c3)c/c(=N\c3ccccc3NC(=O)CCN)c2c1
"binding, competition with immobilised ligand",0.5 µM,remaining binding,100%,CCCCC(=O)Nc1ccc(-c2ccc3ncn(CCC)c(=O)c3c2)cn1
binding,1 µM,remaining binding,100%,COc1ccc2[nH]c3c4[nH]c5ccc(OC)cc5c4c4c(c3c2c1)C(=O)NC4=O
"enzyme activity, inhibitor",1 µM,inhibition,29%,C=CC(=O)N1CCC([C@@H]2CCNc3c(C(N)=O)c(-c4ccc(Oc5ccccc5)cc4)nn32)CC1
cell-free assay,1 µM,remaining signal,100%,C#Cc1cnc(Nc2ccnc(CO)c2)nc1Nc1ccccc1S(C)(=O)=NC#N (stereo not drawn)
binding,0.1 µM,remaining binding,100%,C1=C/COCc2cc(ccc2OCCN2CCCC2)Nc2nccc(n2)-c2cccc(c2)COC/1
binding,1 µM,remaining binding,100%,CN1CCN(C(=O)c2ccc(NC(=O)Nc3ccc(N(C)c4ccnc(Nc5ccc(CS(C)(=O)=O)cc5)n4)cc3)cc2)CC1
"cell-free assay, competition with immobilised ligand",25 µM,remaining binding,65%,N#Cc1ccc(NC(=O)Nc2ccccc2)cc1
